Reference: ChEMBL document CHEMBL5260794, “Synthesis and biological evaluation of a new class of benzothiazines as neuroprotective agents” (Eur J Med Chem, 2017)
Activity calls are given as the source filed them. No cut-off for these calls is given here.

Species: Rattus norvegicus
Test: Neuroprotective activity against oxygen glucose deprivation/reperfusion-induced Wistar rat cortical brain assessed as concentration required to reduce glutamate release by measuring efficacy window
Format: functional
Conditions: not given
Summary of the method: (§1)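 Male Wistar rat cortical slices (400 μm) in oxygenated ACSF, pH 7.4, 1 h at room temperature, then 30 min at 37 °C. OGD for 30 min in glucose-free ACSF with 11 mM sucrose under 95% N₂/5% CO₂. Compound added in the reoxygenation buffer. Glutamate and LDH release measured. Mean ± SEM of at least four experiments, ANOVA with Dunnett test.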

Structure (SMILES) | Efficacy
CCCNC(=S)NC1=Nc2ccccc2CS1 | 0.001 µM
C/C(=N\C1=Nc2ccccc2CS1)N(C)C | 0.01 µM
C/C(=N\C1=Nc2ccccc2SC1)N(C)C | inactive
NC1=Nc2ccc(OC(F)(F)F)cc2CS1 | 0.001 µM
CCN(CC)/C(C)=N/C1=Nc2ccccc2SC1 | inactive
CCCN(CCC)/C(C)=N/C1=Nc2ccc(OC(F)(F)F)cc2CS1 | 0.01 µM
CN/C(C)=N/C1=Nc2ccccc2SC1 | 0.1 µM
CN/C(C)=N/C1=Nc2ccccc2CS1 | 5 µM
CCN(CC)/C(C)=N/C1=Nc2ccc(OC(F)(F)F)cc2CS1 | inactive
CCCN(CCC)/C(C)=N/C1=Nc2ccccc2SC1 | inactive

System: SH-SY5Y
Test: Neuroprotective activity against glutamate-induced toxicity in human SH-SY5Y cells assessed as reduction in grade 2 to 3 toxicity at 0.01 uM pretreated for 1 hr followed by glutamate challenge measured after 24 hrs by phase-contrast light microscopic analysis
Format: functional, cell-based
Conditions: time 25.0 hrs
Summary of the method: (§2)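 SH-SY5Y cells pretreated with compound 1 h, then glutamate 50 mM for 24 h. Morphology examined and photographed by phase-contrast microscopy. Scored on USP 28 grade scale 0-4, with grades based on cell rounding, loss of intracytoplasmic granules, lysis and empty areas between cells. Control wells received medium only.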

Structure (SMILES) | Activity
Nc1nc2ccc(OC(F)(F)F)cc2s1 [RILUZOLE] | Active

System: SH-SY5Y
Test: Neuroprotective activity against glutamate-induced toxicity in human SH-SY5Y cells assessed as cell viability at 0.01 uM pretreated for 1 hr followed by glutamate challenge measured after 24 hrs by MTT assay
Format: functional
Conditions: time 25 hrs, read-out: Activity

Structure (SMILES) | viability at 0.01 µM [%]
Nc1nc2ccc(OC(F)(F)F)cc2s1 [RILUZOLE] | 65

Species: Rattus norvegicus
Test: Neuroprotective activity against oxygen glucose deprivation/reperfusion-induced Wistar rat cortical brain assessed as reduction in glutamate release by measuring minimal effective concentration
Format: functional
Conditions: not given
Summary of the method: as §1

Structure (SMILES) | MEC
CCCNC(=S)NC1=Nc2ccccc2CS1 | 0.001 µM
C/C(=N\C1=Nc2ccccc2CS1)N(C)C | 0.01 µM
C/C(=N\C1=Nc2ccccc2SC1)N(C)C | inactive
NC1=Nc2ccc(OC(F)(F)F)cc2CS1 | 0.001 µM
CCN(CC)/C(C)=N/C1=Nc2ccccc2SC1 | inactive
CCCN(CCC)/C(C)=N/C1=Nc2ccc(OC(F)(F)F)cc2CS1 | 0.01 µM
CN/C(C)=N/C1=Nc2ccccc2SC1 | 0.1 µM
CN/C(C)=N/C1=Nc2ccccc2CS1 | 5 µM
CCN(CC)/C(C)=N/C1=Nc2ccc(OC(F)(F)F)cc2CS1 | inactive
CCCN(CCC)/C(C)=N/C1=Nc2ccccc2SC1 | inactive

System: SH-SY5Y
Test: Neuroprotective activity against glutamate-induced toxicity in human SH-SY5Y cells assessed as reduction in G0/G1 phase cells at 0.01 uM pretreated for 1 hr followed by glutamate challenge measured after 24 hrs by propidium staining based flow cytometry
Format: functional, cell-based
Conditions: time 25.0 hrs
Summary of the method: (§3)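 Cells seeded 2.5 x 10⁵ cells/mL, pretreated with compound 1 h, then glutamate 50 mM for 24 h. Cells fixed in 70% ethanol (30 min, 4 °C), kept at -20 °C for at least 24 h, stained with propidium iodide and run on flow cytometer (563-607 nm band-pass). At least 1x10⁴ cells acquired per sample; sub-G0/G1 peak taken as apoptotic. Mean ± SEM, 4 independent experiments.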

Structure (SMILES) | Activity
Nc1nc2ccc(OC(F)(F)F)cc2s1 [RILUZOLE] | Active

System: SH-SY5Y
Test: Neuroprotective activity against glutamate-induced toxicity in human SH-SY5Y cells assessed as reduction in condensed and fragmented nuclei at 0.01 uM pretreated for 1 hr followed by glutamate challenge measured after 24 hrs by DAPI staining based assay (reference value: 16.9 +/- 1.5%)
Format: functional, cell-based
Conditions: time 25.0 hrs

Structure (SMILES) | Activity
Nc1nc2ccc(OC(F)(F)F)cc2s1 [RILUZOLE] | Active

System: SH-SY5Y
Test: Neuroprotective activity against glutamate-induced toxicity in human SH-SY5Y cells assessed as reduction in sub G0/G1 phase cells at 0.01 uM pretreated for 1 hr followed by glutamate challenge measured after 24 hrs by propidium staining based flow cytometry
Format: functional, cell-based
Conditions: time 25.0 hrs
Summary of the method: as §3

Structure (SMILES) | Activity
Nc1nc2ccc(OC(F)(F)F)cc2s1 [RILUZOLE] | Active

System: SH-SY5Y
Test: Neuroprotective activity against glutamate-induced toxicity in human SH-SY5Y cells assessed as reduction in ROS production at 0.01 uM by DCFH-DA staining based assay
Format: functional, cell-based
Conditions: time 24.0 hrs, TDE = time-dependent effect
Summary of the method: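 Before treatment, SH-SY5Y cells loaded with DCFH-DA (5 μM, 30 min) and washed in PBS. Then 1 h compound pretreatment followed by glutamate 50 mM. Fluorescence read at 1 h or 24 h (ex 485, em 535 nm). Result expressed as % inhibition of glutamate-induced intracellular ROS. Mean ± SEM, 4 independent experiments in triplicate or quadruplicate.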

Structure (SMILES) | Activity
Nc1nc2ccc(OC(F)(F)F)cc2s1 [RILUZOLE] | Tde

Species: Rattus norvegicus
Test: Neuroprotective activity against oxygen glucose deprivation/reperfusion-induced Wistar rat cortical brain assessed as reduction in glutamate release relative to control
Format: functional
Set-up: concentration or dose not given beside the values
Conditions: not given
Summary of the method: as §1

Structure (SMILES) | Activity
CCCNC(=S)NC1=Nc2ccccc2CS1 | 45.7%
C/C(=N\C1=Nc2ccccc2CS1)N(C)C | 72.7%
C/C(=N\C1=Nc2ccccc2SC1)N(C)C | inactive
NC1=Nc2ccc(OC(F)(F)F)cc2CS1 | 69.1%
CCN(CC)/C(C)=N/C1=Nc2ccccc2SC1 | inactive
CCCN(CCC)/C(C)=N/C1=Nc2ccc(OC(F)(F)F)cc2CS1 | 17.8%
CN/C(C)=N/C1=Nc2ccccc2SC1 | 25.5%
CN/C(C)=N/C1=Nc2ccccc2CS1 | 43.6%
CCN(CC)/C(C)=N/C1=Nc2ccc(OC(F)(F)F)cc2CS1 | inactive
CCCN(CCC)/C(C)=N/C1=Nc2ccccc2SC1 | inactive

System: SH-SY5Y
Test: Neuroprotective activity against 6-OHDA-induced toxicity in human SH-SY5Y cells assessed as condensed and fragmented nuclei at 0.01 uM pretreated for 1 hr followed by 6-OHDA challenge measured after 2 hrs by DAPI staining based assay relative to control
Format: functional
Conditions: time 3 hrs

Structure (SMILES) | Activity [%]
Nc1nc2ccc(OC(F)(F)F)cc2s1 [RILUZOLE] | >20

System: SH-SY5Y
Test: Neuroprotective activity against glutamate-induced toxicity in human SH-SY5Y cells assessed as increase in S phase cells at 0.01 uM pretreated for 1 hr followed by glutamate challenge measured after 24 hrs by propidium staining based flow cytometry
Format: functional, cell-based
Conditions: time 25.0 hrs
Summary of the method: as §3

Structure (SMILES) | Activity
Nc1nc2ccc(OC(F)(F)F)cc2s1 [RILUZOLE] | Active

System: SH-SY5Y
Test: Neuroprotective activity against 6-OHDA-induced toxicity in human SH-SY5Y cells assessed as increase in cell viability at 0.01 uM pretreated for 1 hr followed by 6-OHDA challenge measured after 2 hrs by MTT assay
Format: functional, cell-based
Conditions: time 3.0 hrs
Summary of the method: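 SH-SY5Y cells (RPMI 1640, 10% FBS, 37 °C, 5% CO2, used in exponential growth) seeded 8 x 10⁴ cells/mL, attached 24 h, pre-incubated with compound 1 h, then 6-OHDA 55 μM for 2 h (6-OHDA freshly dissolved in nitrogen-gassed 5 μM ascorbic acid). Controls received medium with 5 μM ascorbic acid. Viability by MTT. Mean ± SEM of 4 independent experiments, each in triplicate or quadruplicate.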

Structure (SMILES) | Activity
Nc1nc2ccc(OC(F)(F)F)cc2s1 [RILUZOLE] | Active

System: SH-SY5Y
Test: Neuroprotective activity against glutamate-induced toxicity in human SH-SY5Y cells assessed as reduction in cell rounding at 0.01 uM pretreated for 1 hr followed by glutamate challenge measured after 24 hrs by phase-contrast light microscopic analysis
Format: functional, cell-based
Conditions: time 25.0 hrs
Summary of the method: as §2

Structure (SMILES) | Activity
Nc1nc2ccc(OC(F)(F)F)cc2s1 [RILUZOLE] | Active

Species: Rattus norvegicus
Test: Neuroprotective activity against oxygen glucose deprivation/reperfusion-induced Wistar rat cortical brain assessed as concentration required to reduce LDH release by measuring efficacy window
Format: functional
Conditions: not given
Summary of the method: as §1

Structure (SMILES) | Efficacy
CCCNC(=S)NC1=Nc2ccccc2CS1 | inactive
C/C(=N\C1=Nc2ccccc2CS1)N(C)C | 0.01 µM
C/C(=N\C1=Nc2ccccc2SC1)N(C)C | inactive
NC1=Nc2ccc(OC(F)(F)F)cc2CS1 | inactive
CCN(CC)/C(C)=N/C1=Nc2ccccc2SC1 | inactive
CCCN(CCC)/C(C)=N/C1=Nc2ccc(OC(F)(F)F)cc2CS1 | 0.1 µM
CN/C(C)=N/C1=Nc2ccccc2SC1 | 100 µM
CN/C(C)=N/C1=Nc2ccccc2CS1 | 1 µM
CCN(CC)/C(C)=N/C1=Nc2ccc(OC(F)(F)F)cc2CS1 | inactive
CCCN(CCC)/C(C)=N/C1=Nc2ccccc2SC1 | 10 µM

System: SH-SY5Y
Test: Neuroprotective activity against 6-OHDA-induced toxicity in human SH-SY5Y cells assessed as reduction in condensed and fragmented nuclei at 10 uM pretreated for 1 hr followed by 6-OHDA challenge measured after 2 hrs by DAPI staining based assay relative to control
Conditions: time 3.0 hrs

Structure (SMILES) | Activity
CN/C(C)=N/C1=Nc2ccccc2CS1 | Active

Species: Rattus norvegicus
Test: Neuroprotective activity against oxygen glucose deprivation/reperfusion-induced Wistar rat cortical brain assessed as reduction in LDH release by measuring minimal effective concentration
Format: functional
Conditions: not given
Summary of the method: as §1

Structure (SMILES) | MEC
CCCNC(=S)NC1=Nc2ccccc2CS1 | inactive
C/C(=N\C1=Nc2ccccc2CS1)N(C)C | 0.01 µM
C/C(=N\C1=Nc2ccccc2SC1)N(C)C | inactive
NC1=Nc2ccc(OC(F)(F)F)cc2CS1 | inactive
CCN(CC)/C(C)=N/C1=Nc2ccccc2SC1 | inactive
CCCN(CCC)/C(C)=N/C1=Nc2ccc(OC(F)(F)F)cc2CS1 | 0.1 µM
CN/C(C)=N/C1=Nc2ccccc2SC1 | 100 µM
CN/C(C)=N/C1=Nc2ccccc2CS1 | 0.1 µM
CCN(CC)/C(C)=N/C1=Nc2ccc(OC(F)(F)F)cc2CS1 | inactive
CCCN(CCC)/C(C)=N/C1=Nc2ccccc2SC1 | 10 µM

System: SH-SY5Y
Test: Neuroprotective activity against glutamate-induced toxicity in human SH-SY5Y cells assessed as reduction in cell shrinkage at 0.01 uM pretreated for 1 hr followed by glutamate challenge measured after 24 hrs by phase-contrast light microscopic analysis
Format: functional, cell-based
Conditions: time 25.0 hrs
Summary of the method: as §2

Structure (SMILES) | Activity
Nc1nc2ccc(OC(F)(F)F)cc2s1 [RILUZOLE] | Active

System: SH-SY5Y
Test: Neuroprotective activity against glutamate-induced toxicity in human SH-SY5Y cells assessed as reduction in cell detachment at 0.01 uM pretreated for 1 hr followed by glutamate challenge measured after 24 hrs by phase-contrast light microscopic analysis
Format: functional, cell-based
Conditions: time 25.0 hrs
Summary of the method: as §2

Structure (SMILES) | Activity
Nc1nc2ccc(OC(F)(F)F)cc2s1 [RILUZOLE] | Active

Species: Rattus norvegicus
Test: Neuroprotective activity against oxygen glucose deprivation/reperfusion-induced Wistar rat cortical brain assessed as reduction in LDH release relative to control
Format: functional
Set-up: concentration or dose not given beside the values
Conditions: not given
Summary of the method: as §1

Structure (SMILES) | Activity
CCCNC(=S)NC1=Nc2ccccc2CS1 | inactive
C/C(=N\C1=Nc2ccccc2CS1)N(C)C | 78.4%
C/C(=N\C1=Nc2ccccc2SC1)N(C)C | inactive
NC1=Nc2ccc(OC(F)(F)F)cc2CS1 | inactive
CCN(CC)/C(C)=N/C1=Nc2ccccc2SC1 | inactive
CCCN(CCC)/C(C)=N/C1=Nc2ccc(OC(F)(F)F)cc2CS1 | 31%
CN/C(C)=N/C1=Nc2ccccc2SC1 | 33.2%
CN/C(C)=N/C1=Nc2ccccc2CS1 | 40.1%
CCN(CC)/C(C)=N/C1=Nc2ccc(OC(F)(F)F)cc2CS1 | inactive
CCCN(CCC)/C(C)=N/C1=Nc2ccccc2SC1 | 53.5%

System: SH-SY5Y
Test: Neuroprotective activity against glutamate-induced toxicity in human SH-SY5Y cells assessed as reduction in ROS production measured after 24 hrs by DCFH-DA staining based assay
Format: functional, cell-based
Conditions: dose 0.1-10 µM
Summary of the method: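 Human SH-SY5Y neuroblastoma cells were preloaded with DCFH-DA (5 μM, 30 min) and washed in PBS. They were then pretreated for 1 h with compound (0.1-10 μM; DMSO stock diluted in PBS, final DMSO <0.01%) and challenged with glutamate (50 mM). Fluorescence (ex 485/em 535 nm) was read at 24 h and expressed as % inhibition of glutamate-induced ROS. Data are mean ± SEM of 4 experiments run in triplicate or quadruplicate.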

Structure (SMILES) | Activity
Nc1nc2ccc(OC(F)(F)F)cc2s1 [RILUZOLE] | Dose-Dependent Effect
